Screening data: PubChem, Johns Hopkins Ion Channel Center
RGS4 inh – RGS4 inhibitors, primary screen, cell-based, HEK293 M3R inducible RGS4, calcium flux; 0.45% of 310,000 active; Fluo-4 calcium flux; stronger effect = higher value; triggered by carbachol at its EC20; Regulator of G-protein signaling 4 (Homo sapiens), P49798; AID 463165, 2010; B-score at 10 µM;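 active means B-score, a plate-corrected calcium signal, over three deviations above library mean, with baseline fluorescence within five deviations of library mean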;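 further: RGS4 expression induced by doxycycline in cells with stable M3 receptor; B-score is computed from the integrated fluorescence ratio over baseline after carbachol; higher B-score means a larger calcium signal and so more RGS4 inhibition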
Target sequence (P49798 whole entry, looked up): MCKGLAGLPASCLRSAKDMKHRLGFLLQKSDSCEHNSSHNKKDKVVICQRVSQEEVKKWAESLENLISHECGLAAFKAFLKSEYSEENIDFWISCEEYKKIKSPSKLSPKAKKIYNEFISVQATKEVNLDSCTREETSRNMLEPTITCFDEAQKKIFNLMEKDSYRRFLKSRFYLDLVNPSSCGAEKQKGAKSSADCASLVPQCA
MrgX1 agonist – agonists of human MrgX1 receptor, primary screen, HEK293 cells, Fluo-4 calcium flux; AID 588627, 2011; Mas-related G-protein coupled receptor member X1 (Homo sapiens), Q96LB2; 0.44% of 310,000 active; B-score at 10 µM; Fluo-4 calcium fluorescence, agonist mode; stronger effect = higher value;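 active means calcium response B-score plate-corrected fluorescence ratio at least 3 library SD, with starting fluorescence B-score inside 5 SD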
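Test system: HEK293 cells stably expressing human MrgX1 receptor; Input: fifteen thousand cells per well; Dosing: compound delivered in addition one of three; Schedule: overnight seeding, then 1 h dark dye loading; Technique: Fluo-4 NW calcium fluorescence; Measure: B-scored fluorescence response ratio; Controls: positive and negative controls per plate.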
MrgX1 allo act – positive allosteric modulators of MrgX1, primary screen, HEK293 cells, Fluo-4 calcium flux | FDSS; stronger effect = higher value | AID 588675, 2011 | Mas-related G-protein coupled receptor member X1 (Homo sapiens), Q96LB2 | 0.63% of 310,000 active | B-score at 10 µM;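 active means plate-corrected calcium response at least 3 library SD above typical, normal starting fluorescence, not activating the receptor alone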;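 further: compound read alongside a low EC10 to EC30 dose of BAM8-22 agonist; peak minus trough fluorescence over baseline measured at the second addition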
RGS4 act – RGS4 potentiators or activators, primary screen, cell-based, HEK293 M3R inducible RGS4, calcium flux; B-score at 10 µM; 0.92% of 310,000 active; carbachol calcium flux Fluo4; stronger effect = lower value; AID 463111, 2010;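 active means B-score of the integrated calcium signal more than 4 SD below the library mean, with starting fluorescence not abnormally high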;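 further: negative B-score means reduced calcium response which marks RGS4 activation or potentiation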
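test system = M3R-expressing HEK293 line, RGS4 induced by doxycycline | probe or stimulus = carbachol at ECmax as muscarinic agonist stimulus | timing = dye loading 30 min 37 °C, buffer rest 30 min RT | signal = calcium dye Fluo4 fluorescence | evaluation = B score from integrated fluorescence ratio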
MrgX1 antagonist – antagonists of human MrgX1 receptor, primary screen, HEK293 cells, Fluo-4 calcium flux; BAM8-22 antagonism; stronger effect = lower value; B-score at 10 µM; Mas-related G-protein coupled receptor member X1 (Homo sapiens), Q96LB2; 1.3% of 310,000 active; AID 588676, 2011;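 active means calcium-response B-score plate-corrected more than 3 library SD below zero, starting fluorescence within 5 deviations, no agonist response on first addition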;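 further: peak minus trough fluorescence over baseline after final BAM8-22 challenge near maximal dose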
* = called active by the depositor; i = inactive; . = not tested or not shown. Shown are actives, neighbours in structure and some others; about 3.5% of the full set was active somewhere.

SMILES	RGS4 inh	MrgX1 agonist	MrgX1 allo act	RGS4 act	MrgX1 antagonist
O=C(COC(=O)C1CCN(S(=O)(=O)c2cccc3cccnc23)CC1)c1ccccc1	i	i	i	i	i
COc1ccc(CN(C(=O)CSc2nnc(-c3c[nH]c4ccccc34)o2)c2ccc(F)cc2)cc1OC	i	i	i	-8.4*	i
CCOC(=O)C1(CCCc2ccccc2)CCN(C(=O)CCC2=NNC(=O)CC2)CC1	i	i	i	i	i
CCCn1c(SCC(=O)c2[nH]c(C)c(C(C)=O)c2C)n[nH]c1=O	i	i	i	i	i
O=C(C1=C(O)C(=O)N(c2ncccn2)C1c1cccc(Cl)c1)c1ccco1 (configuration not stated)	i	i	i	i	i
O=[N+]([O-])c1cccc(C2CC(c3ccccc3)=NN2c2ccccc2)c1 (configuration not stated)	i	i	i	i	-7.6*
COc1ccc(OC)c(S(=O)(=O)N2CCN(c3ccccc3OC)CC2)c1	i	i	i	i	i
O=[N+]([O-])c1ccc(NC(=S)NCc2ccncc2)cc1	i	i	i	i	-4.7*
Cc1ccc2cccnc2c1NC(=S)NC(=O)c1ccccc1	i	i	i	i	i
COc1ccc(/C=N/Nc2nc(Nc3ccccc3)nc(N3CCCC3)n2)cc1	i	i	i	i	-5.9*
CCOc1ccc(/C=C2/SC(=O)NC2=S)cc1	i	32*	i	i	i
CC(=O)Nc1ccccc1OCC(=O)c1cc(C)n(Cc2cccs2)c1C	i	48*	i	i	i
O=C(NC(=S)Nc1ccccc1)c1ccc(-c2ccccc2)cc1	i	i	i	i	i
O=C(Nc1cccc(NC(=O)c2cncc(Br)c2)c1)c1cncc(Br)c1	i	i	i	i	i
CC(OCCN1CCCC1)(c1ccc(F)cc1)c1ccc(F)cc1	i	i	i	-7.5*	i
O=C(NCc1ccccc1F)c1ccc(S(=O)(=O)Nc2cccc(C(F)(F)F)c2)cc1	i	i	i	i	i
CSc1ccc(S(=O)(=O)NC2CC2)cc1	i	i	i	i	i
CCOC(=O)N/N=C(/c1ccccc1)C1CCCCC1	i	i	i	i	i
CCc1nn2c(=O)cc(COc3ccc(/C=C4\C(=N)N5N=C(C)SC5=NC4=O)cc3)nc2s1	i	i	9.4*	i	-4.5*
COc1ccc(NC(=O)c2cc(S(=O)(=O)N3CCCCC3)ccc2N2CCCCC2)cn1	i	i	i	-7*	i
O=C(COc1ccc(F)cc1)NCCCn1ccnc1	i	.	.	i	.
CCOc1cc2[nH]c(=S)n(C(C)C)c(=O)c2cc1OCC	i	i	i	i	i
CCCCN(C(=O)C1CC(=O)N(Cc2ccc(C)cc2)C1)c1c(N)n(CC(C)C)c(=O)[nH]c1=O (configuration not stated)	i	i	i	i	-7.2*
O=C(/C=C/c1cccc([N+](=O)[O-])c1)Nc1ccc(NC(=O)c2cccs2)cc1	i	i	i	i	i
O=C(Nc1ccccc1-c1nnc(SCc2ccc(Cl)cc2)o1)c1ccccc1	i	i	i	i	-7.1*
CCOC(=O)/C(C#N)=C/c1c[nH]c2ccccc12	i	i	i	i	i
Cc1cc(C)c(-c2csc(NC(=O)c3cc([N+](=O)[O-])ccc3N3CCOCC3)n2)c(C)c1	i	i	i	-7.9*	i
COc1ccc(Nc2nnc(SC(C(=O)Nc3ccc(OC)c(Cl)c3)c3ccccc3)s2)cc1 (configuration not stated)	i	i	16*	i	i
COc1ccc(-n2cccc2/C=C/[N+](=O)[O-])cc1	i	33*	i	i	i
